From ChEMBL document CHEMBL3792296, “Synthesis and antiproliferative activity of 9-benzylamino-6-chloro-2-methoxy-acridine derivatives as potent DNA-binding ligands and topoisomerase II inhibitors” (Eur J Med Chem, 2016) come the findings set out here.

The structures appear in SMILES notation. Activity calls are given as the source filed them. The calls are words filed in the database; no cut-off is given here.

The subject of the first assay is A549. Put plainly: Antiproliferative activity against human A549 cells after 48 hrs by MTT assay. The format is functional, cell-based. Particulars: A549, 48 h. In outline: (§1)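 MTT assay: cells seeded at 4-8 × 10³ per well, incubated overnight at 37 °C in 5% CO₂, then given fresh medium with graded compound concentrations or equal DMSO for 48 h. MTT (5 mg/mL solution) added for a further 4 h, formazan dissolved in DMSO, absorbance read at 490 nm. Six cancer cell lines tested.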
The compound `COc1ccc2nc3cc(Cl)ccc3c(NCc3ccc(OC)c(F)c3)c2c1` displayed an IC50 of 0.95 µM.
`COc1ccc2nc3cc(Cl)ccc3c(NCc3cc(OC)c(OC)c(OC)c3)c2c1` yielded an IC50 of 2.18 µM.
Same read-out and setting: then `COc1ccc2nc3cc(Cl)ccc3c(NCc3cccc(C(F)(F)F)c3)c2c1`, with 0.16 µM; and `COc1ccc2nc3cc(Cl)ccc3c(NCc3ccc(OC(F)F)cc3)c2c1`, with 0.72 µM.
The same measure, in the same setting: then `COc1ccc2nc3cc(Cl)ccc3c(NCc3ccc(C(C)(C)C)cc3)c2c1`, with 7.03 µM; and `COc1ccc2nc3cc(Cl)ccc3c(NCc3ccc4c(c3)OCO4)c2c1`, with 0.65 µM.
The same measure, in the same setting: then `COc1ccc2nc3cc(Cl)ccc3c(NCc3ccccc3C(F)(F)F)c2c1`, with 6.32 µM.
`COc1cc(CNc2c3ccc(Cl)cc3nc3ccc(OC)cc23)cc(OC)c1` gave an IC50 of 9.2 µM.
On the same count and under the same terms, then `COc1ccc2nc3cc(Cl)ccc3c(NCc3ccc(OC)c(OC)c3)c2c1`, with 2.56 µM; and `COc1ccc2nc3cc(Cl)ccc3c(NCc3ccc(Br)cc3)c2c1`, with 3.26 µM.
Compound `COc1ccc2nc3cc(Cl)ccc3c(NCc3cccc(Cl)c3)c2c1` had a half-inhibitory concentration (IC50) of 4.64 µM.
For the compound `CCc1ccc(CNc2c3ccc(Cl)cc3nc3ccc(OC)cc23)cc1`, half-maximal inhibition (IC50) was put at 2.58 µM.

The test system of a further assay is MCF7. Put plainly: Antiproliferative activity against human MCF7 cells after 48 hrs by MTT assay. The format is functional, cell-based. Particulars: MCF7, 48 h. In a few lines:
as §1
Consider `COc1ccc2nc3cc(Cl)ccc3c(NCc3ccc(OC)c(F)c3)c2c1`, for which the IC50 was found to be 7.6 µM.
With `COc1ccc2nc3cc(Cl)ccc3c(NCc3cccc(C(F)(F)F)c3)c2c1`, the concentration for half-maximal inhibition (IC50) was found to be 10.5 µM.
The compound `COc1ccc2nc3cc(Cl)ccc3c(NCc3ccc(OC(F)F)cc3)c2c1` displayed an IC50 of 9.95 µM.
On to `COc1ccc2nc3cc(Cl)ccc3c(NCc3ccc4c(c3)OCO4)c2c1`, for which half-maximal inhibition (IC50) required 10.3 µM.

The test system of a further assay is HeLa. Put plainly: Antiproliferative activity against human HeLa cells after 48 hrs by MTT assay. The format is functional, cell-based.
Details: not given
In outline:
as §1
Compound `COc1ccc2nc3cc(Cl)ccc3c(NCc3ccc(OC)c(F)c3)c2c1` displayed an IC50 of 4.08 µM.
The same measure, in the same setting: as for `COc1ccc2nc3cc(Cl)ccc3c(NCc3cccc(C(F)(F)F)c3)c2c1`, the figure is 10.1 µM; as for `COc1ccc2nc3cc(Cl)ccc3c(NCc3ccc(OC(F)F)cc3)c2c1`, 4.41 µM.
`COc1ccc2nc3cc(Cl)ccc3c(NCc3ccc4c(c3)OCO4)c2c1` came in with an IC50 of 7 µM.

Tested on in a further assay: not listed separately
Put plainly: Antiproliferative activity against human HCT116 cells after 48 hrs by MTT assay. Format: functional, cell-based. The conditions noted are these: HCT-116, 48 h. In outline:
as §1
Regarding `COc1ccc2nc3cc(Cl)ccc3c(NCc3ccc(OC)c(F)c3)c2c1`, half-maximal inhibition (IC50) required 0.86 µM.
Compound `COc1ccc2nc3cc(Cl)ccc3c(NCc3cccc(C(F)(F)F)c3)c2c1` yielded an IC50 of 0.76 µM.
Turning to `COc1ccc2nc3cc(Cl)ccc3c(NCc3ccc(OC(F)F)cc3)c2c1`, the IC50 is 1.16 µM.
Turning to `COc1ccc2nc3cc(Cl)ccc3c(NCc3ccc4c(c3)OCO4)c2c1`, the midpoint of inhibition, the IC50, lay at 1.62 µM.

Another assay deals with CCRF-CEM. Put plainly: Antiproliferative activity against human CCRF-CEM cells after 48 hrs by MTT assay. Format: functional, cell-based.
Details: not given
In outline: as §1
In turn, `COc1ccc2nc3cc(Cl)ccc3c(NCc3ccc(OC)c(F)c3)c2c1` showed an IC50 of 3.08 µM.
The same measure, in the same setting: as for `COc1ccc2nc3cc(Cl)ccc3c(NCc3cccc(C(F)(F)F)c3)c2c1`, the figure is 5.11 µM.
For the compound `COc1ccc2nc3cc(Cl)ccc3c(NCc3ccc(OC(F)F)cc3)c2c1`, it took 6.87 µM to reach half-maximal inhibition (IC50).
Still for that read-out and setting: then `COc1ccc2nc3cc(Cl)ccc3c(NCc3ccc4c(c3)OCO4)c2c1`, with 2 µM.

The target of the next assay is T1, DNA topoisomerase 1 (Homo sapiens) (UniProt P11387).
T1 sequence (whole entry): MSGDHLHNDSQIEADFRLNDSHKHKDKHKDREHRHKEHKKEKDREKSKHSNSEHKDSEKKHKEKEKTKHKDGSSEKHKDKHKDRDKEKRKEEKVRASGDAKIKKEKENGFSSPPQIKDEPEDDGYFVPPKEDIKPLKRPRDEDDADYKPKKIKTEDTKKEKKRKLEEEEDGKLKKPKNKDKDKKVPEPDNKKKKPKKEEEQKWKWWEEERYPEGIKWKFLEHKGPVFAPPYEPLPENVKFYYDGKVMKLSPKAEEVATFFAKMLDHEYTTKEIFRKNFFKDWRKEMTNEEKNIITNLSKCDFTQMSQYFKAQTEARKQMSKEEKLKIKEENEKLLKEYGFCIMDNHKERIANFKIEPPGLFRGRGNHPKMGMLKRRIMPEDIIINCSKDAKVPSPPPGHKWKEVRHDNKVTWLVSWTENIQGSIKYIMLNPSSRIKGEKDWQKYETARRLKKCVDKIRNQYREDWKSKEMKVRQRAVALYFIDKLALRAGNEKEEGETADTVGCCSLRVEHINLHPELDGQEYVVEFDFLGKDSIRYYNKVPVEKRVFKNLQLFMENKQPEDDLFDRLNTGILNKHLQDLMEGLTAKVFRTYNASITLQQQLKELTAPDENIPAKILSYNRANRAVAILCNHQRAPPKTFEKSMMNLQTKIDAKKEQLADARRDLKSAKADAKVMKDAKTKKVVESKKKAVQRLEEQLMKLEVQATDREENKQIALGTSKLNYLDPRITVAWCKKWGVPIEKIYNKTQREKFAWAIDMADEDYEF
Put plainly: Inhibition of human topoisomerase 1 assessed as reduction in enzyme-mediated relaxation of supercoiled pBR322 DNA at 50 to 100 uM after 10 to 15 mins by agarose gel electrophoresis.
Details: not given
In a few lines:
(§2)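 Relaxation of 500 ng supercoiled pBR322 by 1 unit human Topo I or Topo IIα, with or without compound, in 20 µL reaction buffer at 37 °C for 10-15 min. Reactions stopped with loading buffer, run on 0.8% agarose in TAE at 80 V for 30 min. Gels stained with ethidium bromide 2.5 µg/mL and viewed under UV.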
`COc1ccc2nc3cc(Cl)ccc3c(NCc3ccc(OC)c(OC)c3)c2c1`: the inhibition entry was “Active”.
Take `CCc1ccc(CNc2c3ccc(Cl)cc3nc3ccc(OC)cc23)cc1`: the inhibition result is “Active”.

For the next assay, the target named is DNA topoisomerase 2-alpha (Homo sapiens) (UniProt P11388). Put plainly: Inhibition of human recombinant topoisomerase 2-alpha expressed in Escherichia coli assessed as reduction in enzyme-mediated relaxation of supercoiled pBR322 DNA at 100 uM after 10 to 15 mins by agarose gel electrophoresis.
DNA topoisomerase 2-alpha (Homo sapiens), sequence (P11388 whole entry): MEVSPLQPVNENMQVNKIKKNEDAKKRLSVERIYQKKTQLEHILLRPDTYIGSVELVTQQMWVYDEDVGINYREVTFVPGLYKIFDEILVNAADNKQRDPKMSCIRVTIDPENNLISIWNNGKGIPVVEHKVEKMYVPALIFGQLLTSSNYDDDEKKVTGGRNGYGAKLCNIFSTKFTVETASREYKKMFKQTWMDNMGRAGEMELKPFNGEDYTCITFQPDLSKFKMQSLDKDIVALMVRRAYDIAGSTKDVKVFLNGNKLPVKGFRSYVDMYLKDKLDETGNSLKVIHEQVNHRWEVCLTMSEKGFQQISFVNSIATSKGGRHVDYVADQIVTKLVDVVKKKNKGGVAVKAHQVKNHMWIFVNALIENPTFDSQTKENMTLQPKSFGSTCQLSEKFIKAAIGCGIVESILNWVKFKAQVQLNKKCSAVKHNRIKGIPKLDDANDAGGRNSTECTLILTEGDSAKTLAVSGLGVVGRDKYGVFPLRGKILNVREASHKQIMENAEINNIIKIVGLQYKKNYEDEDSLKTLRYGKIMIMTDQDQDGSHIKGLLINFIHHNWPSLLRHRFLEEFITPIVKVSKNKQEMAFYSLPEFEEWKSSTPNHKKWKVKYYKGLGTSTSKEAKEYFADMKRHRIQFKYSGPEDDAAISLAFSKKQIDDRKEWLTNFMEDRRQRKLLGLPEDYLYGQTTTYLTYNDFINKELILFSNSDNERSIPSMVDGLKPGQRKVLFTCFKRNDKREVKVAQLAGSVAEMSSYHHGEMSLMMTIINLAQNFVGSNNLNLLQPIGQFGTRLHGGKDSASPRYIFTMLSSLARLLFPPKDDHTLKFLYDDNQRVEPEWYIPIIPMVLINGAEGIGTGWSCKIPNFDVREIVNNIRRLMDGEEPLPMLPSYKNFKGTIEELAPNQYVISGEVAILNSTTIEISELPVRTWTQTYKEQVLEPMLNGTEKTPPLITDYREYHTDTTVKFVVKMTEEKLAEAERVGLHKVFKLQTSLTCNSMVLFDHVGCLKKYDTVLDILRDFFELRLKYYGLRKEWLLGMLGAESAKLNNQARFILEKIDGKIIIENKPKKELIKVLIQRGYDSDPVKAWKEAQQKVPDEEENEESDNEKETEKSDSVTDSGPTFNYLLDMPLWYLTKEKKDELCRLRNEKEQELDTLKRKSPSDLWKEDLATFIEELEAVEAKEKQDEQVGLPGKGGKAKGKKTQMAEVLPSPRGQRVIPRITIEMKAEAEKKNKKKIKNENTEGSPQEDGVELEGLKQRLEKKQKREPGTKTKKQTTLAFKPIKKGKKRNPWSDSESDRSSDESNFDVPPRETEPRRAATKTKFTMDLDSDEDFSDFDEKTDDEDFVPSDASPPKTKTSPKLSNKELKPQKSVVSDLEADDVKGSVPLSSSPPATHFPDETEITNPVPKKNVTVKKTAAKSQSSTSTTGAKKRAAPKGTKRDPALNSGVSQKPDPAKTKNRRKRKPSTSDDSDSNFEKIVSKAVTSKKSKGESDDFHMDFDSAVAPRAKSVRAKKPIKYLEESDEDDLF
Details: not given
In a few lines:
as §2
With `COc1ccc2nc3cc(Cl)ccc3c(NCc3ccc(OC)c(F)c3)c2c1`, the inhibition entry is “Active”.
Turning to `COc1ccc2nc3cc(Cl)ccc3c(NCc3cc(OC)c(OC)c(OC)c3)c2c1`, the inhibition result is “Active”.
Consider `COc1ccc2nc3cc(Cl)ccc3c(NCc3cccc(C(F)(F)F)c3)c2c1`, for which the inhibition result was “Active”.
Still for that read-out and setting: as for `COc1ccc2nc3cc(Cl)ccc3c(NCc3ccc(OC(F)F)cc3)c2c1`, the entry is “Active”; as for `COc1ccc2nc3cc(Cl)ccc3c(NCc3ccc(C(C)(C)C)cc3)c2c1`, “Active”.
Still for that read-out and setting: as for `COc1ccc2nc3cc(Cl)ccc3c(NCc3ccc4c(c3)OCO4)c2c1`, the entry is “Active”; as for `COc1ccc2nc3cc(Cl)ccc3c(NCc3ccccc3C(F)(F)F)c2c1`, “Active”; as for `COc1cc(CNc2c3ccc(Cl)cc3nc3ccc(OC)cc23)cc(OC)c1`, “Active”.
The same measure, in the same setting: as for `COc1ccc2nc3cc(Cl)ccc3c(NCc3ccc(OC)c(OC)c3)c2c1`, the entry is “Active”; as for `COc1ccc2nc3cc(Cl)ccc3c(NCc3ccc(Br)cc3)c2c1`, “Active”.
`COc1ccc2nc3cc(Cl)ccc3c(NCc3cccc(Cl)c3)c2c1`: the inhibition result was “Active”.
For `CCc1ccc(CNc2c3ccc(Cl)cc3nc3ccc(OC)cc23)cc1`, the inhibition result is “Active”.

For a further assay the target is unchanged. Put plainly: Inhibition of human recombinant topoisomerase 2-alpha expressed in Escherichia coli assessed as reduction in enzyme-mediated relaxation of supercoiled pBR322 DNA at 10 to 50 uM after 10 to 15 mins by agarose gel electrophoresis.
Details: not given
In a few lines: as §2
Take `COc1ccc2nc3cc(Cl)ccc3c(NCc3ccc(OC)c(F)c3)c2c1`: the inhibition entry is “Active”.
The same measure, in the same setting: as for `COc1ccc2nc3cc(Cl)ccc3c(NCc3cccc(C(F)(F)F)c3)c2c1`, the entry is “Active”.
Still for that read-out and setting: as for `COc1ccc2nc3cc(Cl)ccc3c(NCc3ccc(OC(F)F)cc3)c2c1`, the entry is “Active”; as for `COc1ccc2nc3cc(Cl)ccc3c(NCc3ccc4c(c3)OCO4)c2c1`, “Active”.
